Measured values collected from several papers.
Protocols differ between the studies behind these lines.
TYK2: Non-receptor tyrosine-protein kinase TYK2 (TYK2, Homo sapiens, UniProt P29597)
TYK2 JH2: Non-receptor tyrosine-protein kinase TYK2, JH2 (TYK2, Homo sapiens, UniProt P29597)
TYK2 JH1: Non-receptor tyrosine-protein kinase TYK2, JH1 (TYK2, Homo sapiens, UniProt P29597)

Structure (SMILES)	target	test	setting	remaining binding [%]
CN(C)c1nccc(-c2cnc3ncccn23)n1	TYK2	binding	1 µM	82
O=C(Nc1c[nH]nc1C(=O)NC1CCNCC1)c1cc(F)cc(F)c1	TYK2 JH2	binding, competition with immobilised ligand	1 µM	100
O=C(NCCCN1CCOCC1)c1ccc(Nc2ncc(Cl)c(-c3ccc(Cl)s3)n2)cc1	TYK2 JH1	binding, competition with immobilised ligand	1 µM	26
C[C@@H]1CCN(c2nccc(-c3cnn4ncccc34)n2)C1	TYK2	binding	1 µM	66
COc1cccc(CNC(=O)c2nc3scc(COCc4ccc(C(=O)O)cc4)c3c(=O)[nH]2)c1	TYK2 JH2	cell-free assay, competition with immobilised ligand	1 µM	79.8
N#Cc1ccccc1CSc1nnc2c(n1)[nH]c1ccccc12	TYK2 JH1	binding, competition with immobilised ligand	10 µM	96
CN1CCN(c2ccc(Nc3nccc(-c4ccccc4)n3)cc2C(F)(F)F)CC1	TYK2	binding	10 µM	0
CN(C)c1nccc(-c2cnn3ncccc23)n1	TYK2	binding	1 µM	100
CCN1CCN(Cc2ccc(C(=O)Nc3ccc(C)c(Oc4ccc5c(c4)CC(=O)N5)c3)cc2C(F)(F)F)CC1	TYK2 JH2	binding, competition with immobilised ligand	1 µM	100
CN(C)c1ncnc(-c2ccc3nc(Nc4cc(CN5CCN(C(=O)CC(F)(F)F)CC5)ccn4)[nH]c3c2)c1Cl	TYK2 JH2	cell-free assay, competition with immobilised ligand	1 µM	77
O=C(c1ccc(Nc2ncc(Cl)c(-c3ccc(Cl)s3)n2)cc1)N1CCC(N2CCCC2)CC1	TYK2 JH1	binding, competition with immobilised ligand	1 µM	25
c1cnn2ncc(-c3ccnc(N4CCC45COC5)n3)c2c1	TYK2	binding	1 µM	66
O=C(NCCCN1CCOCC1)c1ccc(Nc2nccc(-c3cc4ccccc4s3)n2)cc1	TYK2 JH2	binding, competition with immobilised ligand	1 µM	0
CN(C)c1ncc(F)c(-c2cnn3ncccc23)n1	TYK2	binding	1 µM	70
COc1ccc2cc(OCC3(C(=O)O)CN(C(=O)c4ccc(F)cc4)C3)ccc2c1	TYK2 JH2	cell-free assay, competition with immobilised ligand	1 µM	100
O=C(c1ccc(Nc2nccc(-c3cc4ccccc4s3)n2)cc1)N1CCC(N2CCCC2)CC1	TYK2 JH2	binding, competition with immobilised ligand	1 µM	0.1
CC(=O)c1c(NS(C)(=O)=O)c2cc(-c3ccc(Cl)cc3)c(-c3ccc(Cl)cc3Cl)nc2n(C)c1=O	TYK2 JH2	cell-free assay, competition with immobilised ligand	1 µM	89

Structure (SMILES)	target	test	setting	remaining binding [%]
CNC(=O)[C@@H]1CC[C@@H](n2c(-c3ccc4cnccc4c3)nc3ccc(C(=O)NCc4cccc(C(N)=O)c4)cc32)C1	TYK2 JH2	binding, competition with immobilised ligand	1 µM	100
Nc1ncc2c(n1)-c1c([nH]c3ccc(C#CC4CC4)cc13)CCCC2	TYK2 JH2	binding, competition with immobilised ligand	1 µM	73
C[C@H](c1ccc(F)cc1)N(Cc1cccc(C(=O)O)c1)C(=O)c1cnc2ccccc2c1	TYK2 JH2	cell-free assay, competition with immobilised ligand	1 µM	92
O=C(NCC1CCOCC1)c1n[nH]cc1NC(=O)c1c(F)cccc1F	TYK2 JH1	binding, competition with immobilised ligand	1 µM	91
CC(=O)N1CCC(c2ccc(C(=O)NC3=NCCN3)cc2C(F)(F)F)CC1	TYK2 JH2	cell-free assay, competition with immobilised ligand	1 µM	100
COc1cnc(Nc2cccc(S(N)(=O)=O)c2)nc1N1CCN(c2ccccc2)C(=O)C1	TYK2 JH2	binding, competition with immobilised ligand	1 µM	13
C[C@H](NC(=O)c1cnc2n1[C@](C)(Cc1ccc(C#N)cc1)C(=O)N2c1cc(Cl)c(F)c(Cl)c1)C(=O)NC1(c2ccccn2)CC1	TYK2 JH2	cell-free assay, competition with immobilised ligand	1 µM	100
Cc1cnc(Nc2ccc(C(=O)N3CCC(N4CCCC4)CC3)cc2)nc1-c1cc2ccccc2s1	TYK2 JH2	binding, competition with immobilised ligand	1 µM	0
COc1cnc(Nc2cccc(S(N)(=O)=O)c2)nc1N1CCN(c2ccccc2)CC1	TYK2 JH1	binding, competition with immobilised ligand	1 µM	53
Cc1nc(C2CCN(C(=O)c3ccc(OC(F)(F)F)cc3N)CC2)c2ncc(N3CCN(C)CC3)cc2n1	TYK2 JH2	cell-free assay, competition with immobilised ligand	1 µM	88
COc1ncc2cc3ccccc3nc2c1C#N	TYK2 JH1	cell-free assay, competition with immobilised ligand	5 µM	69
N[C@H]1CCN(c2nccc(-c3cnn4ncccc34)n2)C1	TYK2	binding	1 µM	78
O=C(c1ccc(Nc2ncc(Cl)c(-c3cc4ccccc4s3)n2)cc1)N1CCC(N2CCCC2)CC1	TYK2 JH2	binding, competition with immobilised ligand	1 µM	0.1
COc1ccnn2ncc(-c3ccnc(N(C)C)n3)c12	TYK2 JH1	cell-free assay, competition with immobilised ligand	1 µM	81
c1cncc(-c2cccc(Nc3nccc(NC4CCCCC4)n3)c2)c1	TYK2 JH2	binding, competition with immobilised ligand	10 µM	3.8
CN(CCCC(F)(F)F)c1nccc(-c2cnn3ncccc23)n1	TYK2 JH1	cell-free assay, competition with immobilised ligand	1 µM	100
C[C@@H]1CN(c2ccc3ncc(-c4ccc5[nH]nc(C6CC6)c5c4)n3n2)C[C@H](C)O1	TYK2	binding, competition with immobilised ligand	0.5 µM	100
